The test system of this assay is U2OS-GPR55 ERK1/2 phosphorylation, western blot. Put plainly: GPR55 agonist-induced ERK1/2 phosphorylation, SAR follow-up, mechanism study, cell-based, U2OS-GPR55, western blot, MAPK activation (AID 485279). To be noted: at 1 µM, stronger effect = higher value; for stimulation: measured here: ERK stimulation vs negative control. In outline:
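Dosing: single compound dose, 1 µM final / System: GPR55/beta-arrestin-GFP U2OS cells / Amount: 20 µg cytosolic lysate protein per blot lane / Measured by: two-colour fluorescent western blot of cytosolic lysates / Timing: 10 min compound exposure, room temperature / Control set: LPI 10 µM reference agonist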

The structures appear in SMILES notation. Activity calls are given as the source filed them.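 How the source made its calls: active means average efficacy above 50%; inactive means the rest.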

With `Cc1occc1C(=O)Nc1ccc(OCc2ccccc2)cc1`, the efficacy is 69% and the stimulation amounted to 127%.
For `CC(C)Oc1ccc(S(=O)(=O)N2CCOCC2)cc1NC(=O)c1ccc(N2CCCC2=O)cc1`, in that order: 103% and 143%.
For `CN(C)S(=O)(=O)c1ccc(N2CCCC2)c(C(=O)N2CCN(c3ccc([N+](=O)[O-])cc3)CC2)c1`, the efficacy is 63.1% and the stimulation is 141%.
Turning to `COc1ccc2cc(C)c3nnc(SCC(=O)Nc4nc(-c5ccc(F)cc5)cs4)n3c2c1`, the efficacy is 133% and the stimulation is 168%.
As for `COc1ccccc1/C=C/C(=O)NC(=S)Nc1ccc(S(=O)(=O)N(C)c2ccccc2)cc1`, the efficacy was 259% and the stimulation is 201%.
For `COc1ccc(-c2csc(NC(=O)CSc3nnc4c(C)cc5ccccc5n34)n2)cc1`, the efficacy was 79.7% and the stimulation worked out at 133%.
For the compound `Cc1cccc(N2CCN(C(=O)c3cc(S(=O)(=O)N(C)C)ccc3N3CCCC3)CC2)c1C`, the efficacy is 128% and the stimulation came out at 149%.
Consider `CCCN(CCC)Cc1c(C(=O)NN=Cc2c[nH]c3ccccc23)nnn1-c1nonc1N`, for which the efficacy was -65.3% (inactive) and the stimulation was found to be 77.7%.
`COc1ccc(S(=O)(=O)N2CCOCC2)cc1NC(=O)c1cc2c(s1)CCCC2`: the efficacy was 95.6% and the stimulation was determined as 135%.

The record behind these values is PubChem BioAssay AID485279 (Sanford-Burnham Center for Chemical Genomics, 2010).
